NSD2 inh: blocks human histone methyltransferase NSD2. NSD2 peptide methylation, AlphaScreen, 120 min. inhibition, % at 12.5 µM. 310,000 tested, 0.54% active. O96028; in the data active means inhibition above about 50%
TDP2 absorb: TDP2 (human) inhibition, absorbance primary screen; O95551; recombinant TDP2, T5PNP hydrolysis, p-nitrophenol absorbance 415 nm; inhibition, % at 12.8 µM; 370,000 tested, 0.34% active; AID 720702;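 active means inhibition above the mean of all tested compounds plus 3 SD, set per campaign, cut at about 25% in these data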;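 further: 0% = DMSO with enzyme and 100% = buffer with substrate but no TDP2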
Target sequence (O95551 whole entry, looked up): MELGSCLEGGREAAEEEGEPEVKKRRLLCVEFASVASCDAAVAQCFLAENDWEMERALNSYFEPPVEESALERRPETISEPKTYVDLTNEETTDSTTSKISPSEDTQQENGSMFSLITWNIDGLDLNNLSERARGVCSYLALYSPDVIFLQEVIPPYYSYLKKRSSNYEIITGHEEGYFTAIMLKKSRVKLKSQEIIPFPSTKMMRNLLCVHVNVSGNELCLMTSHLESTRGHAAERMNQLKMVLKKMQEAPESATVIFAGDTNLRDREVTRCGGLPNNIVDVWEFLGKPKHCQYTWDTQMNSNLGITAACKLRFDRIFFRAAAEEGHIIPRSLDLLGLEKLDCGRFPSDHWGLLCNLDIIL
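Material: recombinant human TDP2; quantity: TDP2 enzyme at 120 nM final; medium: Tris-HCl pH 7.5 with MgCl2; compound: single concentration, 12.8 µM nominal, with 1% DMSO; incubation: 2 h enzyme incubation at 37 °C; signal: epi absorbance; measure: percent inhibition; benchmarks: high control without enzyme, low control DMSO plus TDP2; repeats: singlicate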
SUMO HTRF inh: inhibitors of human SUMOylation (UBC9). P63279. inhibition, % at 35 µM. HTRF SUMOylation assay, SAE1/SAE2 + UBC9, in vitro. 290,000 tested, 0.36% active. AID 2006; in the data active means inhibition above about 50%, passing the limit was not always enough
Target sequence (P63279 whole entry, looked up): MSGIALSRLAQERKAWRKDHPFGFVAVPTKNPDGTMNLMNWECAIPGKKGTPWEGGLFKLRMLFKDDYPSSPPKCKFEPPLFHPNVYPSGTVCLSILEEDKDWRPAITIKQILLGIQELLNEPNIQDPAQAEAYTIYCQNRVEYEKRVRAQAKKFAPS
CTSL1 counter: blocks F. hepatica cathepsin L1 in PFM18AAP counter-screen; 300,000 tested, 0.49% active; inhibition, % at 5.96 µM; recombinant F. hepatica cathepsin L1, Z-Leu-Arg-MCA fluorescence;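 active means inhibition above the mean of all tested compounds plus 3 SD, set per screening campaign, cut at about 17% in these data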;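 further: 0% = plate median of test compound wells and 100% = 1 µM Z-Phe-Ala-diazomethylketone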
Active calls of the source: *; / = no result given. Hits are enriched below; roughly 1.2% of the tested compounds scored in any of these assays.

SMILES | NSD2 inh | TDP2 absorb | SUMO HTRF inh | CTSL1 counter
CNC1=C(N(C(C)=O)c2ccc(Br)cc2)C(=O)c2ccccc2C1=O | 100* | 53* | 82* | 33*
COC(=O)c1c(N)n(-c2ccc(N3CCOCC3)cc2)c2nc3ccccc3nc12 | / | / | 52* | /
Cc1nc2c(-c3ccc(F)cc3)cnn2c(N)c1-c1ccccc1 | -3 | -17 | 8 | 19*
O=C(NN1C(=O)/C(=C/C=C/c2ccco2)SC1=S)c1ccccc1O | / | 24 | 79* | 3
CN(C(=O)c1cccc(NC(=O)Cc2cccc(NC(=O)C3CCN(C(=O)c4ccccc4)CC3)c2)c1)C1CC1 | / | 3 | / | /
O=c1c2ccccc2nc2ccc(NCc3ccco3)nn12 | 3 | 9 | 28 | -1
N#C/C(=C\c1ccc(OCc2ccc(Cl)cc2)cc1)C(=O)Nc1cccc(C(=O)O)c1 | / | -2 | 54* | 4
CN1CCN(CC(=O)N2N=C(c3cccs3)CC2c2ccco2)CC1 (configuration not stated) | 2 | 3 | 1 | 0
O=C(NCCOc1ccccc1)C1C(=O)Nc2ccccc2C(=O)N1C1CCCCC1 (configuration not stated) | / | 8 | / | /
Cc1cc(C)nc(Nc2ccc(N3CCCC3)cc2)n1 | 27 | -5 | 1 | 17*
O=C1OC(c2ccc(F)cc2)CC1CN1CCOCC1 (configuration not stated) | 7 | 0 | / | /
O=C(O)c1cccc2c1C(=O)c1ccccc1C2=O | 4 | 7 | 11 | 2
O=C(Cc1nnc(NC(=O)c2ccccc2)s1)N/N=C/c1ccc(O)cc1 | 1 | 10 | 10 | 2
CCCN(CCC)CCNC(=O)C(NS(=O)(=O)c1ccc2c(c1)CCC(=O)N2)c1ccccc1 (configuration not stated) | / | / | 3 | 31*
O=S1(=O)c2ccc(N3CCSCC3)cc2Oc2ccccc2CN1Cc1cn(Cc2ccc(Cl)cc2)nn1 | / | 5 | / | /
C=C(C)CN=CC1(C)CCC(C)=CO1 (configuration not stated) | -2 | 0 | / | /
[N-]=[N+]=CC(=O)CNC(=O)[C@@H](Cc1ccccc1)N1C(=O)c2ccccc2C1=O | 1 | 12 | 6 | 43*
C#CCN1C(=O)S/C(=C\c2ccc(-c3ccc(C(=O)O)cc3C)o2)C1=O | 12 | 2 | 32 | -2
COCc1c(C(=O)OCc2nc(N)nc(Nc3ccccc3C)n2)oc2ccccc12 | 3 | 5 | -42 | 17*
Cc1ccccc1NC(=O)c1ccccc1NC(=O)c1ccccc1F | -1 | -7 | -3 | /
CN(Cc1c(C(=O)N/N=C/c2ccccc2)nnn1-c1nonc1N)c1ccccc1 | 10 | -2 | -20 | 0
Cn1c(NCCN2CCCC2)nc2cc(-c3ccsc3)sc2c1=O | 4 | 2 | / | /
COc1ccc(OC)c(NCc2nnc(-c3ccccc3)o2)c1 | 6 | -4 | -6 | /
COCCCNC(=O)[C@@H](Cc1ccccc1)NC(=O)CC[C@H]1O[C@@H](n2ccc(=O)[nH]c2=O)[C@H](O)[C@@H]1O | / | 10 | / | /
CN(C)CCCNS(=O)(=O)c1ccc(N2CCC(c3ccc(Cl)cc3)=N2)cc1 | / | 1 | 65* | 8
SMILES | NSD2 inh | TDP2 absorb | SUMO HTRF inh | CTSL1 counter
O=C(COC(=O)CSc1ccc([N+](=O)[O-])cc1)NCc1cccs1 | 2 | 0 | / | 18*
O=C1C2C3C=CC(CC3)C2C(=O)N1c1ccccc1[N+](=O)[O-] (configuration not stated) | 1 | 2 | -1 | 19*
O=C(OCc1ccc(F)cc1)c1ccc2c(c1)-c1ccccc1C2=O | 2 | 1 | 4 | -3
O=C(Oc1ccc[nH]c1=O)C1CC1 | -3 | -5 | / | /
Cc1ccc(NC(=O)CC2S/C(=N/c3nccs3)N(C)C2=O)cc1C (configuration not stated) | -11 | -4 | 9 | 41*
CC(C(=O)N1CCN(Cc2ccc3c(c2)OCO3)CC1)c1ccc([N+](=O)[O-])cc1 (configuration not stated) | 2 | 2 | 8 | 18*
CCOc1ccc(N2C(=O)c3ccc(C(=O)OCC(=O)N(CC)C4CCS(=O)(=O)C4)cc3C2=O)cc1 (configuration not stated) | 0 | 10 | 54* | 2
O=c1oc(CCO)cc2ccc(Br)cc12 | / | -2 | / | /
CC(C)N(C(=O)[C@H]1C[C@H](CC(=O)NCCC2=CCCCC2)C(=O)N2CCc3c([nH]c4ccc(Cl)cc34)[C@]12C)C(C)C | / | -2 | / | /
COc1cc(CNc2ccc(O)cc2)cc(Br)c1OCc1ccccc1F | 5 | / | 91* | -6
CCOC(=O)c1c(-c2ccc(C)o2)csc1NC(=O)COC(=O)c1ccc(NC(N)=O)cc1 | 11 | 5 | -24 | 19*
COc1cccc(NC=C2C(=O)OC3(CCCCC3)OC2=O)c1 | -3 | 5 | 17 | 19*
N/C(=N\OS(=O)(=O)c1ccc2ccccc2c1)c1ccncc1 | 0 | 2 | -18 | 43*
O=C(CC1S/C(=N/N=C/C=C/c2ccccc2)NC1=O)Nc1ccc(Cl)c(Cl)c1 (configuration not stated) | 1 | -3 | 68* | 4
CCN(CC)CCNc1oc(-c2ccccc2)nc1S(=O)(=O)c1ccccc1 | 5 | -13 | / | /
O=C(COC(=O)CNC(=O)c1cccc(F)c1)NCCC1=CCCCC1 | -2 | 1 | -20 | 22*
COc1ccccc1N(CC(=O)N(C)Cc1ccccc1)S(=O)(=O)c1cccs1 | -1 | -14 | / | /
COC(=O)[C@]12C[C@H](CC(=O)NCCCCc3ccccc3)C(=O)N(Cc3ccccc3)C1=C[C@H](C(C)C)O[C@@H]2C1CC1 | / | -17 | / | /
CSCCC(NS(=O)(=O)c1ccc2c(c1)c(=O)n(C)c(=O)n2C)C(=O)NC1CCN(Cc2ccccc2)CC1 (configuration not stated) | -2 | -9 | 6 | 40*
Cc1cccc(C)c1N=Nc1c(C)cc(O)cc1C | 58* | -2 | 1 | 2
CN(C)c1nc(SCC#N)nc(N2CCOCC2)n1 | -3 | 0 | -16 | -6
CCOC(=O)C1=C(N)OC(CCl)=C(C#N)C1c1ccsc1 (configuration not stated) | 13 | 0 | 18 | 60*
C=C1CCC[C@]2(C)C[C@H]3OC(=O)C(CNCCN(C)C)[C@H]3CC12 (some centres not stated) | 1 | -10 | -5 | -5
CCN1C(=O)C(O)(CC(=O)/C=C/C=C/c2ccccc2)c2ccccc21 (configuration not stated) | 5 | -5 | -2 | 22*
O=c1[nH]c(N2CCOCC2)cc2ccccc12 | / | 14 | / | 56*
COC(=O)CSc1cc([N+](=O)[O-])ccc1NC(=O)OC | -1 | 1 | 6 | 19*

High-throughput results deposited in PubChem by several laboratories.
